Experimental data from ChEMBL document CHEMBL1926598, “Synthesis, anti-inflammatory activity and ulcerogenic liability of novel nitric oxide donating/chalcone hybrids” (Bioorg Med Chem, 2012).

Assays:
Rattus norvegicus [1] = test: Gastric toxicity in albino rat assessed as loss of glandular structure morphology at 100 mg/kg, po after 5 hrs by hematoxylin and eosin staining; assay type: organism-based; design: dose 100 mg/kg, route oral; settings: in vivo
In short: (§1)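 Stomach sections from control and treated rats were dewaxed and hydrated through graded alcohols. They were stained with haematoxylin 5–7 min, differentiated 5–10 s in 1% HCl in 70% alcohol, then stained with 1% eosin for 10 min. Mucosa of the fundic stomach was examined by light microscopy.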

Rattus norvegicus [2] = test: Gastric toxicity in albino rat assessed as loss of mucosal membrane at the area of ulceration at 100 mg/kg, po after 5 hrs by hematoxylin and eosin staining; assay type: organism-based; design: dose 100 mg/kg, route oral; settings: in vivo; in short: as §1
Rattus norvegicus [3] = test: Antiinflammatory activity in albino rat assessed as inhibition of carrageenan-induced paw edema at 100 mg/kg, po administered 30 mins prior to challenge measured after 1 hr relative to untreated control; assay type: functional
In short: (§2)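 Adult male albino rats (120–140 g), groups of four, fasted 24 h with water allowed. Test compound suspended in 0.5% w/v CMC in water, given orally at 100 mg/kg; controls received CMC alone. After 30 min, 0.1 mL of 1% carrageenan in saline injected subplantar into right hind paw, saline into left. Paw thickness measured by caliper; % inhibition = [(VR−VL)control − (VR−VL)treated]/(VR−VL)control ×100; one-way ANOVA versus control.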

Rattus norvegicus [4] = test: Antiinflammatory activity in albino rat assessed as inhibition of carrageenan-induced paw edema at 100 mg/kg, po administered 30 mins prior to challenge measured after 4 hrs relative to untreated control; assay type: functional; in short: as §2
Rattus norvegicus [5] = test: Gastric toxicity in albino rat assessed as ulcer index at 100 mg/kg, po after 5 hrs; assay type: organism-based; design: dose 100 mg/kg, route oral; settings: in vivo
In short: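 Rats dosed orally at 100 mg/kg in 0.5% CMC (n = 4). Stomach lesions counted and graded by area: level I <1 mm², II 1–3 mm², III >3 mm². Ulcer index = 1×(level I count) + 2×(level II) + 3×(level III). Mean ± SEM; one-way ANOVA versus control.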

Rattus norvegicus [6] = test: Antiinflammatory activity in albino rat assessed as inhibition of carrageenan-induced paw edema at 100 mg/kg, po administered 30 mins prior to challenge measured after 2 hrs relative to untreated control; assay type: functional; in short: as §2
Rattus norvegicus [7] = test: Gastric toxicity in albino rat assessed as change in gastric mucosa structure at 100 mg/kg, po after 5 hrs by hematoxylin and eosin staining; assay type: organism-based; design: dose 100 mg/kg, route oral; settings: in vivo; in short: as §1
Rattus norvegicus [8] = test: Antiinflammatory activity in albino rat assessed as inhibition of carrageenan-induced paw edema at 100 mg/kg, po administered 30 mins prior to challenge measured after 5 hrs relative to untreated control; assay type: functional; in short: as §2
Rattus norvegicus [9] = test: Antiinflammatory activity in albino rat assessed as inhibition of carrageenan-induced paw edema at 100 mg/kg, po administered 30 mins prior to challenge measured after 3 hrs relative to untreated control; assay type: functional; in short: as §2
[10] = Induction of nitric oxide release at 0.1 mM after 1 hr in phosphate buffer at pH 7.4 by Griess assay; assay type: physicochemical; settings: pH 7.4, 1 h, 100 µM
In short: (§3)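 Compound at a final 10^-4 M with 0.5 mM N-acetylcysteine in phosphate buffer pH 7.4 at 37 °C. Reaction mixture treated with Griess reagent (sulfanilamide, N-naphthylethylenediamine, phosphoric acid), 10 min at room temperature, absorbance read at 546 nm. Sodium nitrite standards (10–80 nmol/mL) used for calibration. NO reported as mol/mol, n = 4 reaction mixtures.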

Rattus norvegicus [11] = test: Gastric toxicity in albino rat assessed as abnormal morphology of fundic gland at 100 mg/kg, po after 5 hrs by hematoxylin and eosin staining; assay type: organism-based; design: dose 100 mg/kg, route oral; settings: in vivo; in short: as §1
[12] = Induction of nitric oxide release at 0.1 mM after 6 hrs in phosphate buffer at pH 7.4 by Griess assay; assay type: physicochemical; settings: pH 7.4, 6 h, 100 µM; in short: as §3
[13] = Induction of nitric oxide release at 0.1 mM after 4 hrs in phosphate buffer at pH 7.4 by Griess assay; assay type: physicochemical; settings: pH 7.4, 4 h, 100 µM; in short: as §3
[14] = Induction of nitric oxide release at 0.1 mM after 3 hrs in phosphate buffer at pH 7.4 by Griess assay; assay type: physicochemical; settings: pH 7.4, 3 h, 100 µM; in short: as §3
Rattus norvegicus [15] = test: Gastric toxicity in albino rat assessed as vasodilation of blood capillaries at 100 mg/kg, po after 5 hrs by hematoxylin and eosin staining; assay type: organism-based; design: dose 100 mg/kg, route oral; settings: in vivo; in short: as §1
[16] = Induction of nitric oxide release at 0.1 mM in 0.1 N HCl buffer at pH 1.0 by Griess assay; assay type: physicochemical; settings: pH 1, 100 µM
In short: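 Griess procedure as at neutral pH, but in 0.1 N HCl pH 1 in place of phosphate buffer. Compound at a final 10^-4 M with N-acetylcysteine, 37 °C. Absorbance read at 546 nm against sodium nitrite standards (10–80 nmol/mL). Release expressed relative to a theoretical 1 mol NO/mol compound.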

Rattus norvegicus [17] = test: Antiinflammatory activity in albino rat assessed as inhibition of carrageenan-induced paw edema at 100 mg/kg, po administered 30 mins prior to challenge measured after 3 hrs relative to indomethacin; assay type: functional; design: scale not given: the % may be the effect or the level left
In short: (§4)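 Carrageenan paw edema in male albino rats (120–140 g, n = 4, fasted 24 h), compound 100 mg/kg po in 0.5% CMC 30 min before subplantar 1% carrageenan (0.1 mL). Percent edema inhibition at the stated hour from right minus left paw thickness versus the CMC control, then expressed as a percentage of the indomethacin (100 mg/kg) response at the same time.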

[18] = Induction of nitric oxide release at 0.1 mM after 2 hrs in phosphate buffer at pH 7.4 by Griess assay; assay type: physicochemical; settings: pH 7.4, 2 h, 100 µM; in short: as §3
Rattus norvegicus [19] = test: Gastric toxicity in albino rat assessed as edema at 100 mg/kg, po after 5 hrs by hematoxylin and eosin staining; assay type: organism-based; design: dose 100 mg/kg, route oral; settings: in vivo; in short: as §1
[20] = Induction of nitric oxide release at 0.1 mM after 5 hrs in phosphate buffer at pH 7.4 by Griess assay; assay type: physicochemical; settings: pH 7.4, 5 h, 100 µM; in short: as §3
Rattus norvegicus [21] = test: Gastric toxicity in albino rat assessed as structural damage in mucosal membrane at 100 mg/kg, po after 5 hrs by hematoxylin and eosin staining; assay type: organism-based; design: dose 100 mg/kg, route oral; settings: in vivo; in short: as §1
Rattus norvegicus [22] = test: Gastric toxicity in albino rat assessed as capillary inflammatory cells appearance at 100 mg/kg, po after 5 hrs by hematoxylin and eosin staining; assay type: organism-based; design: dose 100 mg/kg, route oral; settings: in vivo; in short: as §1
Rattus norvegicus [23] = test: Gastric toxicity in albino rat assessed as capillary dilation in lamina propia below fundic gland at 100 mg/kg, po after 5 hrs by hematoxylin and eosin staining; assay type: organism-based; design: dose 100 mg/kg, route oral; settings: in vivo; in short: as §1
Rattus norvegicus [24] = test: Antiinflammatory activity in albino rat assessed as inhibition of carrageenan-induced paw edema at 100 mg/kg, po administered 30 mins prior to challenge measured after 4 hrs relative to indomethacin; assay type: functional; design: scale not given: the % may be the effect or the level left; in short: as §4
Rattus norvegicus [25] = test: Gastric toxicity in albino rat assessed as apoptotic glandular epithelial cells appearance at 100 mg/kg, po after 5 hrs by hematoxylin and eosin staining; assay type: organism-based, Epithelial cell; design: dose 100 mg/kg, route oral; settings: in vivo; in short: as §1
Rattus norvegicus [26] = test: Gastric toxicity in albino rat assessed as degeneration of fundic gland at 100 mg/kg, po after 5 hrs by hematoxylin and eosin staining; assay type: organism-based; design: dose 100 mg/kg, route oral; settings: in vivo; in short: as §1

SMILES	Activity (Rattus norvegicus [2])	inhibition in vivo at 100 mg/kg (Rattus norvegicus [3]) [%]	inhibition in vivo at 100 mg/kg (Rattus norvegicus [4]) [%]	UI (Rattus norvegicus [5])	inhibition in vivo at 100 mg/kg (Rattus norvegicus [6]) [%]	inhibition in vivo at 100 mg/kg (Rattus norvegicus [8]) [%]	inhibition in vivo at 100 mg/kg (Rattus norvegicus [9]) [%]	Activity [10] [mol/mol]	Activity [12] [mol/mol]	Activity [13] [mol/mol]	Activity [14] [mol/mol]	Activity [16]	Activity [18] [mol/mol]	Activity [20] [mol/mol]	Activity (Rattus norvegicus [22])	other results
O=C(CBr)Nc1ccc(C(=O)/C=C/c2ccc(Cl)cc2)cc1	Toxic	44	59	21.4	52	54	59	–	–	–	–	–	–	–	–	Activity (Rattus norvegicus [1]): Toxic; Activity (Rattus norvegicus [7]): Toxic
O=C(CO[N+](=O)[O-])Nc1ccc(C(=O)/C=C/c2ccc(Cl)cc2)cc1	–	42	67	2.5	57	60	69	0.32	0.73	0.73	0.54	Not Active	0.37	0.75	–	Activity (Rattus norvegicus [11]): Non-toxic; Activity (Rattus norvegicus [15]): Non-toxic; Activity (Rattus norvegicus [17]): 89%; Activity (Rattus norvegicus [19]): Non-toxic
CC(O[N+](=O)[O-])C(=O)Nc1ccc(C(=O)/C=C/c2ccc(Cl)cc2)cc1 (stereo unspecified)	Toxic	45	61	3.5	55	56	62	0.13	0.16	0.35	0.46	Not Active	0.16	0.28	–	Activity (Rattus norvegicus [21]): Toxic; Activity (Rattus norvegicus [17]): 80%
CC(=O)c1ccc(OCC(=O)Nc2ccc(C(=O)/C=C/c3ccc4c(c3)OCO4)cc2)cc1	–	37	53	11.2	43	50	57	–	–	–	–	–	–	–	Toxic	Activity (Rattus norvegicus [23]): Toxic; Activity (Rattus norvegicus [19]): Toxic
O=C(COCc1c(-c2ccccc2)no[n+]1[O-])Nc1ccc(C(=O)/C=C/c2ccc(Cl)cc2)cc1	–	38	75	1	48	62	66	0.55	0.87	1.295	1.22	Not Active	0.98	1.5	Non-toxic	Activity (Rattus norvegicus [21]): Non-toxic; Activity (Rattus norvegicus [24]): 91%
O=C(COCc1c(-c2ccccc2)no[n+]1[O-])Nc1ccc(C(=O)/C=C/c2ccc3c(c2)OCO3)cc1	–	34	72	1.3	55	70	62	0.5	0.75	0.89	0.86	Not Active	0.71	1.26	–	Activity (Rattus norvegicus [24]): 87%
COc1ccc2c(c1)c(CC(=O)O)c(C)n2C(=O)c1ccc(Cl)cc1 [INDOMETHACIN]	Toxic	56	83	45.5	70	87	78	–	–	–	–	–	–	–	Toxic	Activity (Rattus norvegicus [25]): Toxic; Activity (Rattus norvegicus [26]): Toxic
